The text below walks through data of ChEMBL document CHEMBL4373749, “Design and Catalyzed Activation of Tak-242 Prodrugs for Localized Inhibition of TLR4-Induced Inflammation” (ACS Med Chem Lett, 2020).

The target in series [1] is T1, Toll-like receptor 4 (Homo sapiens, UniProt O00206). Kind of series: Inhibition of human TLR4 expressed in HEK-Blue cells assessed as decrease in LPS-induced TLR4 response incubated for 1 hr followed by LPS stimulation and further incubated for 22 hrs by cell based reporter assay.
Series [2] deals with T1, Toll-like receptor 4. Briefly: Inhibition of human TLR4 expressed in HEK-Blue cells assessed as decrease in LPS-induced TLR4 response at 15 uM incubated for 1 hr followed by LPS stimulation and further incubated for 22 hrs by cell based reporter assay. Put shortly:
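HEK TLR4 reporter cells exposed to compound across a concentration range, then stimulated with LPS. Read-out is optical density at 650 nm. Complete suppression was defined as the OD650 of cells given racemic reference inhibitor at 15 μM. IC50 values were derived from the concentration-response data.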

Series [3] in a line: Stability of compound in phosphate buffered saline containing 5% DMSO assessed as compound remaining at 0.01 mg/ml at pH 7.4 measured after 1 day by HPLC analysis. It is filed as physicochemical. To be noted: read-out: Stability. Put shortly:
(§1)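 Incubation at 37 °C in phosphate buffered saline, pH 7.4, containing 5% DMSO. Aqueous stability was followed over time.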

Series [4] can be described thus: Stability of compound in phosphate buffered saline containing 5% DMSO at 0.01 mg/ml at pH 7.4 by HPLC analysis. It is filed as physicochemical. To be noted: buffer. Put shortly:
as §1

For series [5], the target named is T2, Oxygen-insensitive NAD(P)H nitroreductase (Escherichia coli K-12, UniProt P38489).
T2 sequence (P38489 whole entry): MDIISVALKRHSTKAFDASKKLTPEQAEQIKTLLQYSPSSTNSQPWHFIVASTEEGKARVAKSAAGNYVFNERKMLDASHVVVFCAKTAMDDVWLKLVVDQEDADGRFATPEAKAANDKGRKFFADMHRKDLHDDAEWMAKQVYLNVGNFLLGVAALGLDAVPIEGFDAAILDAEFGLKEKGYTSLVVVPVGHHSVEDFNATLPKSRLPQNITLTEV
Briefly: Prodrug conversion in PBS containing 5% DMSO assessed as Escherichia coli nitroreductase-mediated activation by measuring increased consumption of prodrug at 0.01 mg/ml at pH 7.4 in presence of […] by HPLC analysis. To be noted: isolated protein. Put shortly: (§2)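 Nitroreductase from E. coli (2 units/mL) with NADPH (1 mg/mL) in PBS, pH 7.4, containing 5% DMSO. The reaction was monitored by HPLC.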

The target of series [6] is T2, Oxygen-insensitive NAD(P)H nitroreductase. Briefly: Prodrug conversion in PBS containing 5% DMSO assessed as Escherichia coli nitroreductase-mediated activation by measuring release of ethyl (6R)-6-[(2-chloro-4-fluorophenyl)sulfamoyl]cyclohexene-1-carboxylate parent drug at 0.01 mg/ml at pH 7.4 in presence of […] by HPLC analysis. To be noted: isolated protein. In outline:
as §2

For series [7] the target is unchanged. Briefly: Prodrug conversion in PBS containing 5% DMSO assessed as Escherichia coli nitroreductase-mediated activation by measuring reduced amine intermediate metabolite formation at 0.01 mg/ml at pH 7.4 in presence of […] by HPLC analysis. It is filed as ADME. Conditions: isolated protein. In outline: as §2

T1 sequence (O00206 whole entry): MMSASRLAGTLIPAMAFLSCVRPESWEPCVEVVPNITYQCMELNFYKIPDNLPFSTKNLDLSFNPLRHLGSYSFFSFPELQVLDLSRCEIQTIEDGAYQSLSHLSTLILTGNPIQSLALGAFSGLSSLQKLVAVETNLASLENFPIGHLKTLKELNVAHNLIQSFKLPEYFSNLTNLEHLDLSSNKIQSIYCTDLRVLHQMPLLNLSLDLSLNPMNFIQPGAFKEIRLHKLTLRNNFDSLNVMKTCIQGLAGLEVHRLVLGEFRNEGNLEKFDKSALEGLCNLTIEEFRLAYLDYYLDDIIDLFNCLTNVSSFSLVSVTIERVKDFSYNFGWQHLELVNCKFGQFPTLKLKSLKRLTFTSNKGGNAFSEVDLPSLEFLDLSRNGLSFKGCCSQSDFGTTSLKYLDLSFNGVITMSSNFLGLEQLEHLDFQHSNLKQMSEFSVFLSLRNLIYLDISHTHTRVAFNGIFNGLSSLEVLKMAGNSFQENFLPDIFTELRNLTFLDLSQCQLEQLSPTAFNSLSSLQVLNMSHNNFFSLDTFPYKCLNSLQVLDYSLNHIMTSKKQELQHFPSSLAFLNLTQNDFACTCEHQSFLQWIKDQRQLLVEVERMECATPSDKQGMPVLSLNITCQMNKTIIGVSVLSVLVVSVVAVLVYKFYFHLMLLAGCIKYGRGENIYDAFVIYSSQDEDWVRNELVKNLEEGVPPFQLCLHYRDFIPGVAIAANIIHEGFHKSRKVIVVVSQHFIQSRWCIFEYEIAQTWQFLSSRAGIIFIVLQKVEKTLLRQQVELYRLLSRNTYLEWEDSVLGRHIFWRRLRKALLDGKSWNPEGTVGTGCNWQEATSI

`CCOC(=O)C1=CCCCC1S(=O)(=O)Nc1ccc(F)cc1Cl` (racemic): the 50% inhibitory concentration (IC50) in series [1] stood at 40 nM. The inhibition in series [2] was 100%.

As to `C#CCOC(=O)N(c1ccc(F)cc1Cl)S(=O)(=O)C1CCCC=C1C(=O)OCC` (racemic), the remaining at 24 h, 0.01 mg/ml in series [3] stood at 25%. The Stability result in series [4] is “Unstable”.

For `C#CCN(c1ccc(F)cc1Cl)S(=O)(=O)C1CCCC=C1C(=O)OCC` (racemic), the Stability entry in series [4] is listed as “Stable”.

With `CCOC(=O)C1=CCCCC1S(=O)(=O)N(Cc1ccc([N+](=O)[O-])cc1)c1ccc(F)cc1Cl` (racemic), the Drug metabolism entry in series [5], in series [6] and in series [7] was “Metabolite_Detected” each time. Also, the Stability result in series [4] is listed as “Stable”.

Turning to `CCOC(=O)C1=CCCCC1S(=O)(=O)N(C(=O)OCc1ccc([N+](=O)[O-])cc1)c1ccc(F)cc1Cl` (racemic), the values for the Drug metabolism entry in series [5], in series [6] and in series [7] were “Metabolite_Detected”, “Metabolite_Detected” and “Metabolite_Notdetected”, respectively. In addition, in series [3], the remaining at 24 h, 0.01 mg/ml turned out to be 85%. Moreover, the Stability result in series [4] is on record as “Unstable”.
